Source: ChEMBL document CHEMBL1122056, “Synthesis and biochemical properties of chemically stable product analogues of the reaction catalyzed by S-adenosyl-L-methionine decarboxylase” (J Med Chem, 1982)

How the values were obtained:
[1] = target: T1, S-adenosylmethionine decarboxylase proenzyme (Rattus norvegicus, UniProt P17708); test: In vitro inhibitory activity against S-adenosyl-L-methionine decarboxylase using liver from rat in absence of putrescine
T1 sequence (P17708 whole entry): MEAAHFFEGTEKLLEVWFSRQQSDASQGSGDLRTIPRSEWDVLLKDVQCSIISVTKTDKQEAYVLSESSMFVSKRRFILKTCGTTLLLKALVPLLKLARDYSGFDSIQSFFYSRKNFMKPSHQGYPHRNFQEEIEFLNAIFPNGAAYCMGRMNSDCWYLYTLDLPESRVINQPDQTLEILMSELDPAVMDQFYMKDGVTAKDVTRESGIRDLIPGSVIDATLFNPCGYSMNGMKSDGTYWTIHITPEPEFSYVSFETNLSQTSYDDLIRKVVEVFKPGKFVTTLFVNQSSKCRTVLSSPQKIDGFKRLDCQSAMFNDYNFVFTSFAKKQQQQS
Summary of the method: (§1)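 Enzyme source: liver of rats injected with MGBG·2HCl (80 mg/kg) 22 h before sacrifice. The extract was taken through a 10500g centrifugation and an (NH4)2SO4 precipitation. Decarboxylation of S-adenosyl-L-[carboxy-14C]methionine was measured as 14CO2 release, with or without 1 mM putrescine. Competitive inhibition was judged from Lineweaver-Burk plots, and Ki was read from Dixon plots.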

[2] = target: T1, S-adenosylmethionine decarboxylase proenzyme; test: In vitro inhibitory activity against S-adenosyl-L-methionine decarboxylase using liver from rat in presence of 1 mM putrescine; summary of the method: as §1
[3] = target: T2, S-adenosylmethionine decarboxylase proenzyme (Rattus norvegicus) (UniProt P17708); test: Time required for the half inactivation of S-Adenosyl-L-methionine decarboxylase was determined with 0.2 mM of compound
T2 sequence (whole entry): T1 sequence (P17708 whole entry)
Summary of the method: (§2)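 The partly purified rat liver enzyme, from MGBG-treated rats, was incubated at 37 °C in 30 mM sodium phosphate pH 7.1 with 5 mM dithiothreitol and the stated additions. Aliquots were taken at intervals and assayed for remaining activity with S-adenosyl-L-[carboxy-14C]methionine. The half-inactivation time was obtained by a least-squares fit of the data points.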

[4] = target: T2, S-adenosylmethionine decarboxylase proenzyme (Rattus norvegicus); test: Time required for the half inactivation of S-Adenosyl-L-methionine decarboxylase was determined with 0.2 mM of compound along with 1 mM NaBH3CN; summary of the method: as §2
[5] = target: T2, S-adenosylmethionine decarboxylase proenzyme (Rattus norvegicus); test: Time required for the half inactivation of S-Adenosyl-L-methionine decarboxylase was determined with 0.2 mM of Compound along with 1 mM NaBH3CN; summary of the method: as §2
[6] = target: T2, S-adenosylmethionine decarboxylase proenzyme (Rattus norvegicus); test: Time required for the half inactivation of S-adenosyl-L-methionine decarboxylase with 0.5 mM of compound along with 0.05 mM of [5-(6-Amino-purin-9-yl)-3,4-dihydroxy-tetrahydro-furan-2-ylmethyl]-dimethyl-sulfonium; iodide; summary of the method: as §2
[7] = target: T2, S-adenosylmethionine decarboxylase proenzyme (Rattus norvegicus); test: Time required for the half inactivation of S-adenosyl-L-methionine decarboxylase with 1 mM of compound along with 0.05 mM of [5-(6-Amino-purin-9-yl)-3,4-dihydroxy-tetrahydro-furan-2-ylmethyl]-dimethyl-sulfonium; iodide; conditions: in the assay text read “0.2 mM of compound” for “1 mM of compound”; summary of the method: as §2
[8] = target: T2, S-adenosylmethionine decarboxylase proenzyme (Rattus norvegicus); test: Time required for the half inactivation of S-adenosyl-L-methionine decarboxylase was determined with 0.5 mM of compound

SMILES	Ki [1]	Ki [2]	Inactivation time [3]	Inactivation time [4]	Inactivation time [5]	Inactivation time [6]	Inactivation time [7]	Inactivation time [8]
CN(CCC#N)C[C@H]1OC(n2cnc3c(N)ncnc32)[C@H](O)[C@@H]1O (some centres undefined)	2800 µM	300 µM	–	–	–	–	–	–
C[S+](CCCN)C[C@H]1OC(n2cnc3c(N)ncnc32)[C@H](O)[C@@H]1O (some centres undefined)	40 µM	3 µM	100 min	10 min	–	–	–	–
NCCCNC[C@H]1OC(n2cnc3c(N)ncnc32)[C@H](O)[C@@H]1O (some centres undefined)	–	50 µM	250 min	–	25 min	–	–	–
NCCNC[C@H]1OC(n2cnc3c(N)ncnc32)[C@H](O)[C@@H]1O (some centres undefined)	540 µM	70 µM	–	–	–	–	–	–
C[S+](CC[C@H](N)C(=O)[O-])C[C@H]1O[C@@H](n2cnc3c(N)ncnc32)[C@H](O)[C@@H]1O (some centres undefined) [ADEMETIONINE]	300 µM	60 µM	100 min	25 min	–	–	–	–
CN(CCCN)C[C@H]1OC(n2cnc3c(N)ncnc32)[C@H](O)[C@@H]1O (some centres undefined)	380 µM	60 µM	93 min	12 min	–	98 min	50 min	41 min
CNCCCNC[C@H]1OC(n2cnc3c(N)ncnc32)[C@H](O)[C@@H]1O (some centres undefined)	–	600 µM	–	–	–	–	–	–
NC[C@H]1O[C@@H](n2cnc3c(N)ncnc32)[C@H](O)[C@@H]1O	1700 µM	200 µM	–	–	–	–	–	–
C[S+](C)C[C@H]1O[C@@H](n2cnc3c(N)ncnc32)[C@H](O)[C@@H]1O	20 µM	2 µM	–	–	–	–	–	–
N=C(N)NC[C@H]1OC(n2cnc3c(N)ncnc32)[C@H](O)[C@@H]1O (some centres undefined)	1000 µM	80 µM	–	–	–	–	–	–
